Source: article PMC12125705 (Journal of medicinal chemistry, 2017)

How the values were obtained:
Assay in all cases: MIC by microbroth dilution
Settings in all cases: 24 h, 37 °C
E. cloacae 13047 = format: cell-based, Enterobacter cloacae
In short: (§1)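 CLSI microbroth dilution in Mueller-Hinton broth. Strains were grown at 37 °C with shaking to log phase, pelleted, and resuspended in 0.85% saline to OD625 0.1. Final inoculum 5 × 10^5 CFU/mL in 96-well plates, tested in triplicate, incubated 24 h at 37 °C. Growth was read as OD at 625 nm.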

K. pneumoniae NR15410 = format: cell-based, Klebsiella pneumoniae
In short: as §1

C. freundii 4747CFAA = format: cell-based, Citrobacter freundii
In short: as §1

S. epidermidis 12384 = format: cell-based, Staphylococcus epidermidis
In short: as §1

E. faecium BM4105RF = format: cell-based, Enterococcus faecium
P. aeruginosa 27853 = format: cell-based, Pseudomonas aeruginosa
MRSA A960649 = format: cell-based, Staphylococcus aureus
In short: as §1

MRSA 33591 = format: cell-based, Staphylococcus aureus
In short: as §1

S. flexneri 2457NR517 = format: cell-based, Shigella flexneri
A. baumanni 19606 = format: cell-based, Acinetobacter baumanni
In short: as §1

E. coli K12 = format: cell-based, Escherichia coli
S. aureus 33591 = format: cell-based, Staphylococcus aureus
E. faecalis 29212 = format: cell-based, Enterococcus faecalis
S. aureus 29213 = format: cell-based, Staphylococcus aureus
E. coli 25922 = format: cell-based, Escherichia coli

For “6-(4-Methylpiperazin-1-yl)-2-(4-(2-(4-(oct-7-ynyl)-1H-1,2,3-triazol-1-yl)ethoxy)phenyl)-1H-benzo[d]imidazole [Compound 22]”, the “MIC E. cloacae 13047” value (E. cloacae 13047) was >32 µg/mL, the “MIC K. pneumoniae NR15410” value (K. pneumoniae NR15410) was >32 µg/mL and the “MIC C. freundii 4747CFAA” value (C. freundii 4747CFAA) was >32 µg/mL. The “MIC S. epidermidis 12384” value (S. epidermidis 12384) was >32 µg/mL, the “MIC E. faecium BM4105RF” value (E. faecium BM4105RF) was >32 µg/mL and the “MIC P. aeruginosa 27853” value (P. aeruginosa 27853) was 16 µg/mL. The “MIC MRSA A960649” value (MRSA A960649) was >32 µg/mL, the “MIC MRSA 33591” value (MRSA 33591) was >32 µg/mL and the “MIC S. flexneri 2457NR517” value (S. flexneri 2457NR517) was >32 µg/mL. The “MIC A. baumanni 19606” value (A. baumanni 19606) was >32 µg/mL, the “MIC E. coli K12” value (E. coli K12) was 16 µg/mL and the “MIC S. aureus 33591” value (S. aureus 33591) was 16 to 32 µg/mL. For the same substance, the “MIC E. faecalis 29212” value (E. faecalis 29212) was 16 to 32 µg/mL, the “MIC S. aureus 29213” value (S. aureus 29213) was 16 to 32 µg/mL and the “MIC E. coli 25922” value (E. coli 25922) was 16 µg/mL.
